{"source": "ChEMBL document CHEMBL4513216", "about": "“Probing the Open Global Health Chemical Diversity Library for Multistage-Active Starting Points for Next-Generation Antimalarials” (ACS Infect Dis, 2020)", "assay": "Toxicity liver stage against HepG2, at 10uM", "type": "cell-based", "set-up": "test concentration 10 uM, cell line HepG2-A16-CD81EGFP", "settings": "human, HepG2-A16-CD81EGFP cells; read-out: INHIBITION", "procedure,_shortened": "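Uninfected HepG2-A16-CD81EGFP cells, 3 × 10^3 per well, 1536-well, plated on prespotted compound at 10 μM final, parasite-free screening media added to match infected plates; puromycin 10 μM positive, DMSO 0.5% negative; run in parallel with 48 h PbLuc assay at 37 °C, 5% CO2; viability by CellTiter-Glo luminescence, normalized to controls.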"}
{"smiles": "O=C(c1nnn(-c2ccc(Cl)cc2)n1)N(CCO)Cc1ccccc1", "values": [{"measurement": "cytotoxicity at 10 µM", "result": -1.9, "unit": "%"}]}
{"smiles": "CO[C@@H]1CCN(S(=O)(=O)c2cccs2)[C@H]1Cc1ccccc1", "values": [{"measurement": "cytotoxicity at 10 µM", "result": -78, "unit": "%"}]}
{"smiles": "COc1cccc(CN2CC[C@H](NC(C)=O)[C@@H](O)CC2)c1F", "values": [{"measurement": "cytotoxicity at 10 µM", "result": -8.63, "unit": "%"}]}
{"smiles": "COc1cccc(OCCNS(C)(=O)=O)c1", "values": [{"measurement": "cytotoxicity at 10 µM", "result": 13, "unit": "%"}]}
{"smiles": "CCOc1ncccc1CNC(=O)Nc1ccc(CC)cc1", "values": [{"measurement": "cytotoxicity at 10 µM", "result": -23.7, "unit": "%"}]}
{"smiles": "COCc1ncn(Cc2nc(-c3ccc(OC)c(OC)c3)oc2C)n1", "values": [{"measurement": "cytotoxicity at 10 µM", "result": -4.77, "unit": "%"}]}
{"smiles": "O=S(=O)(CCC1CCCO1)NCc1ncc(-c2ccccc2)o1", "note": "(stereo unspecified)", "values": [{"measurement": "cytotoxicity at 10 µM", "result": 3.7, "unit": "%"}]}
{"smiles": "CC(C)n1ccnc1C1CCCN(c2cc(C(=O)NC3CC3)ccn2)C1", "note": "(stereo unspecified)", "values": [{"measurement": "cytotoxicity at 10 µM", "result": -0.352, "unit": "%"}]}
{"smiles": "COC1CN(C(=O)Cc2cccs2)CCC(=O)N(C)c2ccccc21", "note": "(stereo unspecified)", "values": [{"measurement": "cytotoxicity at 10 µM", "result": -11.6, "unit": "%"}]}
{"smiles": "COC(=O)C1CN(CC(=O)Nc2cccc(OC)c2)c2ccccc21", "note": "(stereo unspecified)", "values": [{"measurement": "cytotoxicity at 10 µM", "result": 11.1, "unit": "%"}]}
{"smiles": "O=C(CCN1CCOCC1)Nc1cccc(CNCc2cccs2)c1", "values": [{"measurement": "cytotoxicity at 10 µM", "result": 5.04, "unit": "%"}]}
{"smiles": "CCn1ccnc1CN1CCCN(C(=O)c2ccnc(C)n2)CC1", "values": [{"measurement": "cytotoxicity at 10 µM", "result": -12.2, "unit": "%"}]}
{"smiles": "Cc1nnc(C2CCN(c3ccc(F)cc3)CC2)o1", "values": [{"measurement": "cytotoxicity at 10 µM", "result": 0.207, "unit": "%"}]}
{"smiles": "N#CC1CCCN(S(=O)(=O)c2ccc(C(=O)NCC(F)F)cc2)C1", "note": "(stereo unspecified)", "values": [{"measurement": "cytotoxicity at 10 µM", "result": 6.74, "unit": "%"}]}
{"smiles": "Cc1ncccc1NC(=O)C1=NOC2(CCN(Cc3nccs3)C2)C1", "note": "(stereo unspecified)", "values": [{"measurement": "cytotoxicity at 10 µM", "result": 2.11, "unit": "%"}]}
{"smiles": "CN(CC(=O)N1CCCCC1Cn1cccn1)C1CC1", "note": "(stereo unspecified)", "values": [{"measurement": "cytotoxicity at 10 µM", "result": -3.45, "unit": "%"}]}
{"smiles": "O=C(C[C@@H]1COC[C@H]2CN(Cc3ccccn3)C[C@@H]12)N1CCOCC1", "values": [{"measurement": "cytotoxicity at 10 µM", "result": -1.63, "unit": "%"}]}
{"smiles": "O=C(c1ccoc1)N1CCOC2(COCCN(c3ncccn3)C2)C1", "note": "(stereo unspecified)", "values": [{"measurement": "cytotoxicity at 10 µM", "result": -98.4, "unit": "%"}]}
{"smiles": "CCn1nc2c(cc1=O)CN(Cc1nc(-c3cccs3)no1)CC2", "values": [{"measurement": "cytotoxicity at 10 µM", "result": -8.99, "unit": "%"}]}
{"smiles": "O=C(NCC1CC1)c1nc2c(o1)CN(CC1CC1)C2", "values": [{"measurement": "cytotoxicity at 10 µM", "result": -147, "unit": "%"}]}
{"smiles": "CN1CCC(NN2CCN(C)CC2)CC1", "values": [{"measurement": "cytotoxicity at 10 µM", "result": -2.76, "unit": "%"}]}
{"smiles": "Cc1ccccc1CN1CCCN(C2CCOC2=O)CC1", "note": "(stereo unspecified)", "values": [{"measurement": "cytotoxicity at 10 µM", "result": -3.09, "unit": "%"}]}
{"smiles": "CCN1CCN(c2ccc(C(=O)NCCOC)cc2F)CC1", "values": [{"measurement": "cytotoxicity at 10 µM", "result": 1.12, "unit": "%"}]}
{"smiles": "O=C(CCc1cscn1)NS(=O)(=O)c1ccc2ccccc2c1", "values": [{"measurement": "cytotoxicity at 10 µM", "result": -13.1, "unit": "%"}]}
{"smiles": "CCN1C[C@@H]2CN(Cc3cccs3)C[C@@H]2C1=O", "values": [{"measurement": "cytotoxicity at 10 µM", "result": -3.19, "unit": "%"}]}
{"smiles": "CNC(=O)COC1COC2(CCN(c3ccc(C)nn3)CC2)C1", "note": "(stereo unspecified)", "values": [{"measurement": "cytotoxicity at 10 µM", "result": -0.419, "unit": "%"}]}
{"smiles": "O=C(C1CC1)N1CCc2nc(C3CCN(C(=O)C4CC4)C3)nc(O)c2C1", "note": "(stereo unspecified)", "values": [{"measurement": "cytotoxicity at 10 µM", "result": -20.9, "unit": "%"}]}
{"smiles": "Cn1cc(CNC2CCCOc3c(Cl)cccc32)cn1", "note": "(stereo unspecified)", "values": [{"measurement": "cytotoxicity at 10 µM", "result": 10.7, "unit": "%"}]}
{"smiles": "O=C(c1cc(Cl)c2c(c1)OCO2)N1CCN(c2ncccn2)CC1", "values": [{"measurement": "cytotoxicity at 10 µM", "result": -0.769, "unit": "%"}]}
{"smiles": "CC(CN1CCCC1)C(=O)N1CCC(c2nccn2CC2CC2)CC1", "note": "(stereo unspecified)", "values": [{"measurement": "cytotoxicity at 10 µM", "result": -26.3, "unit": "%"}]}
{"smiles": "Cc1ncnc2c1CCN(CC(=O)N(C)C)CC2", "values": [{"measurement": "cytotoxicity at 10 µM", "result": -101, "unit": "%"}]}
{"smiles": "CNc1cncc(C2CCCN2C(=O)CCn2ccnc2)n1", "note": "(stereo unspecified)", "values": [{"measurement": "cytotoxicity at 10 µM", "result": 3.91, "unit": "%"}]}
{"smiles": "CCN(Cc1noc(C(C)(C)C)n1)Cc1ccc(C#N)cc1F", "values": [{"measurement": "cytotoxicity at 10 µM", "result": -4.45, "unit": "%"}]}
{"smiles": "COc1cccc(-c2c[nH]c(C3CCCN3)n2)c1", "note": "(stereo unspecified)", "values": [{"measurement": "cytotoxicity at 10 µM", "result": -4.91, "unit": "%"}]}
{"smiles": "CCc1nc(CN2CCCN(Cc3cnn(C)c3)CC2)no1", "values": [{"measurement": "cytotoxicity at 10 µM", "result": -2, "unit": "%"}]}
{"smiles": "Cc1ccccc1CN1C[C@@H](CN(C)CCO)[C@@H](CO)C1", "values": [{"measurement": "cytotoxicity at 10 µM", "result": -1.03, "unit": "%"}]}
{"smiles": "CCc1nsc(N2CCn3c(nnc3-c3ccccc3)C2)n1", "values": [{"measurement": "cytotoxicity at 10 µM", "result": 3.67, "unit": "%"}]}
{"smiles": "Cc1nc(C)n(CC2CN(Cc3ccccc3C#N)CCO2)n1", "note": "(stereo unspecified)", "values": [{"measurement": "cytotoxicity at 10 µM", "result": -8.8, "unit": "%"}]}
{"smiles": "CCOCc1cnc2n1CCN(C(=O)Cc1cccs1)C2C", "note": "(stereo unspecified)", "values": [{"measurement": "cytotoxicity at 10 µM", "result": 8.04, "unit": "%"}]}
{"smiles": "CN(C)CCn1c2c(ccc1=O)CCN(Cc1ccncc1)CC2", "values": [{"measurement": "cytotoxicity at 10 µM", "result": 3.97, "unit": "%"}]}
{"smiles": "CC(C)c1noc(CCCC(=O)N2CCN(Cc3ccccn3)CC2)n1", "values": [{"measurement": "cytotoxicity at 10 µM", "result": -1.79, "unit": "%"}]}
{"smiles": "CN(CC1(O)CCCC1)C(=O)c1cccc(Nc2cnccn2)c1", "values": [{"measurement": "cytotoxicity at 10 µM", "result": -4.27, "unit": "%"}]}
{"smiles": "CN1CCN(C(=O)C2SCCc3sccc32)CC1", "note": "(stereo unspecified)", "values": [{"measurement": "cytotoxicity at 10 µM", "result": -12.6, "unit": "%"}]}
{"smiles": "CC(C)c1nnc(CN2CCCc3ccc(S(N)(=O)=O)cc32)o1", "values": [{"measurement": "cytotoxicity at 10 µM", "result": -1.08, "unit": "%"}]}
{"smiles": "Cc1nc(C)c(C(=O)Nc2cccc(CN3CCC(CO)CC3)c2)o1", "values": [{"measurement": "cytotoxicity at 10 µM", "result": -154, "unit": "%"}]}
{"smiles": "CC(C)S(=O)(=O)CC(=O)N1CCCC(n2ccnc2)C1", "note": "(stereo unspecified)", "values": [{"measurement": "cytotoxicity at 10 µM", "result": 10.2, "unit": "%"}]}
